# In ChEMBL document CHEMBL4024768, “Discovery and Optimization of Thiazolidinyl and Pyrrolidinyl Derivatives as Inhaled PDE4 Inhibitors for Respiratory Diseases” (J Med Chem, 2017):
# Legend:
# [1] = Inhibition of PDE4 in human PBMC assessed as reduction in LPS-induced TNFalpha release after 18 hrs by quantitative ELISA
# [2] = Inhibition of PDE4 in human U937 cell lysates assessed as residual cAMP after 2.5 mins by LANCE assay
# [3] = Intrinsic clearance in human liver microsomes at 1 uM measured after 60 mins in presence NADPH by LC-MS/MS analysis; format: ADME, microsome; settings: read-out: CLH
# In short: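 Compound at 1 μM with human liver microsomes (0.8 mg protein/mL) in Dulbecco's buffer pH 7.4, 1 mM NADPH, 37 °C, in duplicate. Sampled at 0, 5, 10, 20, 30 and 60 min, quenched with ice-cold acetonitrile, and unchanged compound measured by LC−MS/MS. No-NADPH controls; midazolam (1 μM) as phase I control.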
# [4] = Apparent permeability across apical to basolateral side in human Caco2 cells at 10 uM after 2 hrs by LC-MS/MS analysis; format: ADME, cell-based; settings: Caco-2
# [5] = Protein binding in human plasma at 5 uM after 5 hrs by LC-MS/MS analysis; format: ADME, cell-free; settings: read-out: PPB (converted)
# [6] = Metabolic stability in human lung S9 fraction assessed as compound remaining at 1 uM measured after 60 mins in presence of NADPH by LC-MS/MS analysis; format: ADME; settings: read-out: Stability
# [7] = Metabolic stability in human plasma assessed as compound remaining at 1 uM measured after 60 mins in presence of NADPH by LC-MS/MS analysis; format: ADME, cell-free; settings: read-out: Stability
# [8] = Intrinsic clearance in human hepatocytes assessed per million cells at 1 uM measured after 90 mins by LC-MS/MS analysis; format: ADME, cell-based, Hepatocyte; settings: read-out: CLH
# In short: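 Compound at 1 μM with hepatocytes (1 million cells/mL) in Leibovitz L-15 at 37 °C, in duplicate. Sampled at 0, 10, 20, 30, 60 and 90 min, quenched with ice-cold acetonitrile, centrifuged, and unchanged compound measured by LC−MS/MS. Included 7-ethoxycoumarin and 7-hydroxycoumarin activity controls and cell-free medium controls.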
# [9] = Apparent permeability across basolateral to apical side in human Caco2 cells at 10 uM after 2 hrs by LC-MS/MS analysis; format: ADME, cell-based; settings: Caco-2
IC50 [1],IC50 [2],also measured,SMILES
0.57 nM,–,–,CN(C)C(=O)c1cccc(C(=O)N2CCS[C@H]2C(=O)O[C@@H](Cc2c(Cl)c[n+]([O-])cc2Cl)c2ccc(OC(F)F)c(OCC3CC3)c2)c1
0.17 nM,0.176 nM,–,Cc1cc(S(=O)(=O)N2CCS[C@H]2C(=O)O[C@@H](Cc2c(Cl)c[n+]([O-])cc2Cl)c2ccc(OC(F)F)c(OCC3CC3)c2)c(C)s1 (relative stereo)
–,0.323 nM,–,O=C(O[C@@H](Cc1c(Cl)c[n+]([O-])cc1Cl)c1ccc(OC(F)F)c(OCC2CC2)c1)c1ccccc1S(=O)(=O)c1ccccc1
0.047 nM,0.047 nM,–,CN(C)C(=O)c1cccc(S(=O)(=O)N2CCS[C@@H]2C(=O)O[C@@H](Cc2c(Cl)c[n+]([O-])cc2Cl)c2ccc(OC(F)F)c(OCC3CC3)c2)c1
–,0.32 nM,–,O=C(c1ccccc1)c1ccsc1C(=O)O[C@@H](Cc1c(Cl)c[n+]([O-])cc1Cl)c1ccc(OC(F)F)c(OCC2CC2)c1
4.2 nM,0.504 nM,–,CS(=O)(=O)N1CCC[C@H]1C(=O)O[C@@H](Cc1c(Cl)c[n+]([O-])cc1Cl)c1ccc(OC(F)F)c(OCC2CC2)c1 (relative stereo)
0.032 nM,0.014 nM,–,COc1cc([C@H](Cc2c(Cl)c[n+]([O-])cc2Cl)OC(=O)[C@@H]2SCCN2S(=O)(=O)c2cccc(C(=O)N(C)C)c2)ccc1OC(F)F (relative stereo)
0.26 nM,0.176 nM,–,O=C(O[C@@H](Cc1c(Cl)c[n+]([O-])cc1Cl)c1ccc(OC(F)F)c(OCC2CC2)c1)[C@@H]1SCCN1S(=O)(=O)c1ccccc1 (relative stereo)
0.38 nM,0.0533 nM,–,CN(C)C(=O)c1cccc(S(=O)(=O)N2CCC[C@@H]2C(=O)O[C@@H](Cc2c(Cl)c[n+]([O-])cc2Cl)c2ccc(OC(F)F)c(OCC3CC3)c2)c1 (relative stereo)
0.04 nM,0.021 nM,–,CN(C)C(=O)c1cccc(S(=O)(=O)N2CCS[C@H]2C(=O)O[C@@H](Cc2c(Cl)c[n+]([O-])cc2Cl)c2ccc(OC(F)F)c(OC3CCCC3)c2)c1 (relative stereo)
0.86 nM,0.028 nM,–,COCCC(=O)N1CCS[C@H]1C(=O)O[C@@H](Cc1c(Cl)c[n+]([O-])cc1Cl)c1ccc(OC(F)F)c(OCC2CC2)c1 (relative stereo)
0.203 nM,0.094 nM,–,O=C(O[C@@H](Cc1c(Cl)c[n+]([O-])cc1Cl)c1ccc(OC(F)F)c(OCC2CC2)c1)[C@@H]1CCCCN1S(=O)(=O)c1ccccc1 (relative stereo)
0.4 nM,0.109 nM,–,O=C(O[C@@H](Cc1c(Cl)c[n+]([O-])cc1Cl)c1ccc(OC(F)F)c(OCC2CC2)c1)[C@@H]1CCCN1S(=O)(=O)c1ccccc1 (relative stereo)
> 1000 nM,–,–,CN(C)C(=O)c1cccc(S(=O)(=O)N2CCS[C@H]2C(=O)O)c1
–,0.072 nM,–,O=C(O[C@@H](Cc1c(Cl)c[n+]([O-])cc1Cl)c1ccc(OC(F)F)c(OCC2CC2)c1)c1ccccc1
0.035 nM,0.055 nM,"microsomal CLint at 1 µM [3]: 268 µL/min/mg; Papp A→B at 2 h, 10 µM [4]: 2.8 ×10⁻⁶ cm/s; fraction unbound at 5 h, 5 µM [5]: 0.0017; remaining at 1 h, 1 µM [6]: 52.1%; remaining at 1 h, 1 µM [7]: 94%; hepatocyte CLint at 1 µM [8]: 25.9 µL/min/1e6 cells; Papp B→A at 2 h, 10 µM [9]: 4.46 ×10⁻⁶ cm/s",CN(C)C(=O)c1cccc(S(=O)(=O)N2CSC[C@H]2C(=O)O[C@@H](Cc2c(Cl)c[n+]([O-])cc2Cl)c2ccc(OC(F)F)c(OCC3CC3)c2)c1
